Measured values from ChEMBL document CHEMBL1126276, “Synthesis and antimalarial properties of 1-imino derivatives of 7-chloro-3-substituted-3,4-dihydro-1,9(2H,10H)-acridinediones and related structures” (J Med Chem, 1992).

Assays:
Type in all cases: functional
[1] = test system: Plasmodium berghei; assay: Antimalarial activity in Plasmodium berghei infected mice (Mus musculus) after 160 mg/kg subcutaneous dose
How it was run: (§1)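 […] in mice infected with a normal drug-sensitive P. berghei strain. Compound dissolved or suspended in sesame or peanut oil, given as a single subcutaneous dose 72 h postinfection.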

[2] = test system: Plasmodium berghei; assay: Antimalarial activity in Plasmodium berghei infected mice (Mus musculus) after 320 mg/kg subcutaneous dose; how it was run: as §1
[3] = test system: Plasmodium berghei; assay: Antimalarial activity Plasmodium berghei infected mice (Mus musculus) after 640 mg/kg subcutaneous dose; how it was run: as §1
[4] = test system: Plasmodium berghei; assay: (§2) Antimalarial activity in Plasmodium berghei infected mice (Mus musculus) after 80 mg/kg subcutaneous dose; how it was run: as §1
[5] = test system: Plasmodium berghei; assay: (§3) Antimalarial activity in Plasmodium berghei infected mice (Mus musculus) after 40 mg/kg subcutaneous dose; how it was run: as §1
[6] = test system: Plasmodium berghei; assay: Antimalarial activity in Plasmodium berghei infected mice (Mus musculus) after subcutaneous 160 mg/kg dose
How it was run: (§4)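 Normal drug-sensitive P. berghei strain in mice. Compound dissolved or suspended in sesame or peanut oil, given parenterally as a single subcutaneous dose 72 h postinfection.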

[7] = test system: Plasmodium berghei; assay: Antimalarial activity in Plasmodium berghei infected mice (Mus musculus) after subcutaneous 320 mg/kg dose; how it was run: as §4
[8] = test system: Plasmodium berghei; assay: as §3; how it was run: as §4; remark: listed apart in the source
[9] = test system: Plasmodium berghei; assay: Antimalarial activity in Plasmodium berghei infected mice (Mus musculus) after subcutaneous 640 mg/kg dose; how it was run: as §4
[10] = test system: Plasmodium berghei; assay: as §2; how it was run: as §4; remark: listed apart in the source
[11] = test system: Plasmodium berghei; assay: Antimalarial activity in Plasmodium berghei infected mice (Mus musculus) after 20 mg/kg subcutaneous dose; how it was run: as §1

## COc1ccc2nc3c(c(O)c2c1)C(=O)CC(c1ccc(C(F)(F)F)cc1)C3 (stereo not given)
[1]
  Delta mean survival time: 2.9
[2]
  Delta mean survival time: 2.3
[3]
  Delta mean survival time: 4.4
[4]
  Delta mean survival time: 0.1
[5]
  Delta mean survival time: -0.3

## CN(C)CCC/N=C1\CC(c2ccc(C(F)(F)F)cc2)Cc2nc3ccc(Br)cc3c(O)c21 (stereo not given)
[6]
  No. of cured mice: 5
[7]
  No. of cured mice: 5
[8]
  No. of cured mice: 1
[9]
  No. of cured mice: 2
[10]
  No. of cured mice: 5
[11]
  Delta mean survival time: 6
[3]
  Delta mean survival time: 25.7
[5]
  Delta mean survival time: 9.3

## CCN(CC)CC/N=C1\CC(c2cc(OC)c(OC)c(OC)c2)Cc2c1c(=O)c1cc(Cl)ccc1n2O (stereo not given)
[1]
  Delta mean survival time: 1.2
[2]
  Delta mean survival time: 5
[3]
  Delta mean survival time: 6
[5]
  Delta mean survival time: 0.8

## CN(C)CCC/N=C1\CC(c2ccc(Cl)c(Cl)c2)Cc2nc3ccc(Cl)cc3c(O)c21 (stereo not given)
[6]
  No. of cured mice: 5
[7]
  No. of cured mice: 5
[8]
  No. of cured mice: 3
[9]
  No. of cured mice: 5
[10]
  No. of cured mice: 4
[11]
  Delta mean survival time: 9.2
[4]
  Delta mean survival time: 11.8
[5]
  Delta mean survival time: 9.8

## CN(C)CCC/N=C1\CC(c2ccc(Cl)c(C(F)(F)F)c2)Cc2nc3ccc(Cl)cc3c(O)c21 (stereo not given)
[6]
  No. of cured mice: 5
[7]
  No. of cured mice: 5
[8]
  No. of cured mice: 4
[9]
  No. of cured mice: 5
[10]
  No. of cured mice: 5
[11]
  Delta mean survival time: 7.5
[5]
  Delta mean survival time: 8.7

## C=CCn1c2c(c(=O)c3cc(Cl)ccc31)C(=O)CC(c1ccc(C(F)(F)F)cc1)C2 (stereo not given)
[8]
  No. of cured mice: 1
[9]
  No. of cured mice: 4
[1]
  Delta mean survival time: 12.6
[3]
  Delta mean survival time: 15
[5]
  Delta mean survival time: 8.5

## COc1cc(C2C/C(=N\CCCN(C)C)c3c(n(O)c4ccc(Cl)cc4c3=O)C2)cc(OC)c1OC (stereo not given)
[1]
  Delta mean survival time: 1
[2]
  Delta mean survival time: 4
[3]
  Delta mean survival time: 4.3

## CN(C)CCC/N=C1\CC(c2c(Cl)cccc2Cl)Cc2c1c(=O)c1cc(Cl)ccc1n2O (stereo not given)
[6]
  No. of cured mice: 1
[7]
  No. of cured mice: 1
[9]
  No. of cured mice: 5
[1]
  Delta mean survival time: 9.4
[2]
  Delta mean survival time: 7.2
[4]
  Delta mean survival time: 4.1
[5]
  Delta mean survival time: 1.2

## O=C1CC(c2cccc(C(F)(F)F)c2)Cc2c1c(=O)c1cc(Cl)ccc1n2[O-].[Na+] (stereo not given)
[7]
  No. of cured mice: 3
[9]
  No. of cured mice: 5
[1]
  Delta mean survival time: 13.8
[11]
  Delta mean survival time: 6.4
[2]
  Delta mean survival time: 16
[4]
  Delta mean survival time: 10
[5]
  Delta mean survival time: 7.8

## O=C1CC(c2ccccn2)Cc2nc3ccc(Cl)cc3c(O)c21 (stereo not given)
[1]
  Delta mean survival time: 2.4
[2]
  Delta mean survival time: 7.3
[3]
  Delta mean survival time: 4.4
[4]
  Delta mean survival time: 1.1

## CN(C)CCC/N=C1\CC(c2cccc3ccccc23)Cc2c1c(=O)c1cc(Cl)ccc1n2O (stereo not given)
[6]
  No. of cured mice: 1
[7]
  No. of cured mice: 4
[9]
  No. of cured mice: 5
[1]
  Delta mean survival time: 9.3
[2]
  Delta mean survival time: 4.7
[4]
  Delta mean survival time: 7.1
[5]
  Delta mean survival time: 2.6

## CN(C)CCC/N=C1\CC(c2ccc(Cl)cc2Cl)Cc2nc3c(Cl)ccc(Cl)c3c(O)c21 (stereo not given)
[11]
  Delta mean survival time: 1.2
[2]
  Delta mean survival time: 0
[4]
  Delta mean survival time: 0

## CN(C)CCC/N=C1\CC(c2ccc(Cl)c(Cl)c2)Cc2c1c(=O)c1cc(Cl)ccc1n2O (stereo not given)
[6]
  No. of cured mice: 5
[7]
  No. of cured mice: 5
[8]
  No. of cured mice: 3
[9]
  No. of cured mice: 5
[10]
  No. of cured mice: 3
[11]
  Delta mean survival time: 7.1
[4]
  Delta mean survival time: 17.2
[5]
  Delta mean survival time: 12.7

## CN(C)CCC/N=C1\CC(c2ccc(N(C)C)cc2)Cc2c1c(=O)c1cc(Cl)ccc1n2O (stereo not given)
[7]
  No. of cured mice: 3
[9]
  No. of cured mice: 5
[1]
  Delta mean survival time: 6.8
[2]
  Delta mean survival time: 7.4
[4]
  Delta mean survival time: 0.9

## O=C1CC(c2cccc(C(F)(F)F)c2)Cc2nc3ccc(Cl)cc3c(O)c21 (stereo not given)
[1]
  Delta mean survival time: 2.3
[2]
  Delta mean survival time: 3.3
[3]
  Delta mean survival time: 5.3
[4]
  Delta mean survival time: 0.3

## CCN(CC)CCCC(C)/N=C1\CC(c2ccc(Cl)c(Cl)c2)Cc2c1c(=O)c1cc(Cl)ccc1n2O (stereo not given)
[6]
  No. of cured mice: 5
[7]
  No. of cured mice: 5
[8]
  No. of cured mice: 1
[9]
  No. of cured mice: 5
[10]
  No. of cured mice: 1
[4]
  Delta mean survival time: 9.6
[5]
  Delta mean survival time: 6.1

## O=C1CC(c2ccc(F)cc2)Cc2c1c(=O)c1cc(Cl)ccc1n2O (stereo not given)
[6]
  No. of cured mice: 4
[7]
  No. of cured mice: 5
[8]
  No. of cured mice: 2
[9]
  No. of cured mice: 5
[10]
  No. of cured mice: 4
[1]
  Delta mean survival time: 8.8
[11]
  Delta mean survival time: 5
[4]
  Delta mean survival time: 9.8
[5]
  Delta mean survival time: 19.4

## CCN(CC)CCCCCCC/N=C1\CC(c2ccc(C(F)(F)F)cc2)Cc2nc3ccc(Cl)cc3c(O)c21 (stereo not given)
[6]
  No. of cured mice: 3
[8]
  No. of cured mice: 4
[9]
  No. of cured mice: 3
[1]
  Delta mean survival time: 23.1
[3]
  Delta mean survival time: 0.1
[5]
  Delta mean survival time: 9.6

## O=c1c2c(n(O)c3ccc(Cl)cc13)CC(c1cccc(C(F)(F)F)c1)C/C2=N\Cc1ccc(Cl)c(Cl)c1 (stereo not given)
[7]
  No. of cured mice: 2
[9]
  No. of cured mice: 5
[1]
  Delta mean survival time: 8.4
[2]
  Delta mean survival time: 11.5
[4]
  Delta mean survival time: 4.4

## CN(C)CCC/N=C1\CC(c2ccccc2)Cc2c1c(=O)c1cc(Cl)ccc1n2O (stereo not given)
[9]
  No. of cured mice: 5
[1]
  Delta mean survival time: 4.2
[2]
  Delta mean survival time: 8.8
[4]
  Delta mean survival time: 1.2
[5]
  Delta mean survival time: 0.6

## CN(C)c1ccc(C2CC(=O)c3c(n(O)c4ccc(Cl)cc4c3=O)C2)cc1 (stereo not given)
[6]
  No. of cured mice: 1
[7]
  No. of cured mice: 3
[9]
  No. of cured mice: 5
[1]
  Delta mean survival time: 6.6
[2]
  Delta mean survival time: 6.8
[4]
  Delta mean survival time: 5.8
[5]
  Delta mean survival time: 1.6

## CC(C)C1CC(=O)c2c(n(O)c3ccc(Cl)cc3c2=O)C1 (stereo not given)
[9]
  No. of cured mice: 5
[1]
  Delta mean survival time: 3.5
[11]
  Delta mean survival time: 0.1
[2]
  Delta mean survival time: 8.3
[4]
  Delta mean survival time: 1.7
[5]
  Delta mean survival time: 0.3

## CC1/C(=N\CCCN(C)C)c2c(nc3ccc(Cl)cc3c2O)CC1c1ccc(Cl)c(Cl)c1 (trans isomer)
[6]
  No. of cured mice: 5
[7]
  No. of cured mice: 5
[8]; 40 mg/kg
  No. of cured mice: 1
[10]
  No. of cured mice: 4
[11]; 20 mg/kg
  Delta mean survival time: 5.3
[4]; 80 mg/kg
  Delta mean survival time: 15
[5]; 40 mg/kg
  Delta mean survival time: 7.2

## CCN(CC)C1CCC(/N=C2\CC(c3ccc(Cl)c(Cl)c3)Cc3c2c(=O)c2cc(Cl)ccc2n3O)CC1 (stereo not given)
[6]
  No. of cured mice: 5
[7]
  No. of cured mice: 3
[9]
  No. of cured mice: 5
[2]
  Delta mean survival time: 12.1
[4]
  Delta mean survival time: 7.2
[5]
  Delta mean survival time: 5.6

## COc1cc(C2CC(=O)c3c(n(O)c4ccc(Cl)cc4c3=O)C2)cc(OC)c1OC (stereo not given)
[1]
  Delta mean survival time: 1.8
[2]
  Delta mean survival time: 2.7
[3]
  Delta mean survival time: 7
[4]
  Delta mean survival time: 1.3

## CN(C)CCC/N=C1\CC(c2cccc(Br)c2)Cc2c1c(=O)c1cc(Cl)ccc1n2O (stereo not given)
[7]
  No. of cured mice: 2
[9]
  No. of cured mice: 5
[1]
  Delta mean survival time: 9.4
[2]
  Delta mean survival time: 10.2
[4]
  Delta mean survival time: 5.3
[5]
  Delta mean survival time: 1.6

## C=CCNCC/N=C1\CC(c2cccc(C(F)(F)F)c2)Cc2c1c(=O)c1cc(Cl)ccc1n2O (stereo not given)
[6]
  No. of cured mice: 5
[7]
  No. of cured mice: 5
[8]
  No. of cured mice: 2
[9]
  No. of cured mice: 5
[10]
  No. of cured mice: 1
[11]
  Delta mean survival time: 3
[4]
  Delta mean survival time: 9.4
[5]
  Delta mean survival time: 5.9

## N=C1CC(c2cccc(C(F)(F)F)c2)Cc2c1c(=O)c1cc(Cl)ccc1n2O (stereo not given)
[1]
  Delta mean survival time: 3.8
[2]
  Delta mean survival time: 7.6
[3]
  Delta mean survival time: 8.2
[4]
  Delta mean survival time: 3.4
[5]
  Delta mean survival time: 1.4

## CSCCC/N=C1\CC(c2ccc(Cl)c(Cl)c2)Cc2c1c(=O)c1cc(Cl)ccc1n2O (stereo not given)
[9]
  No. of cured mice: 1
[1]
  Delta mean survival time: 1.7
[2]
  Delta mean survival time: 4.1
[3]
  Delta mean survival time: 3.7

## CC1C(=O)c2c(nc3ccc(Cl)cc3c2O)CC1c1ccc(Cl)c(Cl)c1 (stereo not given)
[6]
  No. of cured mice: 5
[7]
  No. of cured mice: 5
[8]
  No. of cured mice: 3
[9]
  No. of cured mice: 5
[10]
  No. of cured mice: 5
[11]
  Delta mean survival time: 8.2
[5]
  Delta mean survival time: 10.8

## CCN(CC)CCO/N=C1\CC(c2ccc(Cl)c(Cl)c2)Cc2c1c(=O)c1cc(Cl)ccc1n2O (stereo not given)
[1]
  Delta mean survival time: 2.1
[2]
  Delta mean survival time: 3.7
[3]
  Delta mean survival time: 8.7
[4]
  Delta mean survival time: 0.9

## CCN1CCCC(/N=C2\CC(c3ccc(Cl)c(Cl)c3)Cc3c2c(=O)c2cc(Cl)ccc2n3O)C1 (stereo not given)
[6]
  No. of cured mice: 2
[7]
  No. of cured mice: 4
[9]
  No. of cured mice: 5
[1]
  Delta mean survival time: 8.3
[2]
  Delta mean survival time: 8.8
[4]
  Delta mean survival time: 7.2

## CCCC/N=C1\CC(c2ccc(C(F)(F)F)cc2)Cc2c1c(=O)c1cc(Cl)ccc1n2O (stereo not given)
[6]
  No. of cured mice: 5
[7]
  No. of cured mice: 5
[8]
  No. of cured mice: 1
[9]
  No. of cured mice: 5
[10]
  No. of cured mice: 3
[11]
  Delta mean survival time: 5.3
[4]
  Delta mean survival time: 10.2
[5]
  Delta mean survival time: 8.5
